# A selection: hits, their analogues and other compounds. The true share with any hit is near 2.4%.
# IMP-1 inh = blocks Pseudomonas aeruginosa IMP-1 metallo-beta-lactamase | purified IMP-1, nitrocefin hydrolysis, epi-absorbance fluorescence | inhibition, % at 5.6 µM | 290,000 tested, 0.45% active;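 active = inhibition above the mean plus 3 SD of all compounds in the same screening run, cut at about 4.5% in these data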;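 note: 0% = IMP-1 with DMSO and 100% = DMSO wells lacking enzyme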
#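 System: Purified recombinant IMP-1 metallo-beta-lactamase enzyme | Measured by: Fluorescence quenching readout, ex 480/em 530 nm | Replication: Singlicate | Incubation: 15 min preincubation plus 25 min reaction at 25 °C | Evaluation: Percent inhibition from optical density relative to buffer-blank wells | Benchmarks: DMSO with and without IMP-1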
# VIM-2 inhibitor = blocks Pseudomonas aeruginosa VIM-2 metallo-beta-lactamase | purified VIM-2, nitrocefin hydrolysis, epi-absorbance fluorescence | inhibition, % at 5.6 µM | 290,000 tested, 0.89% active | AID 1527;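 active = inhibition above the mean of all tested compounds plus 3 SD, cutoff set per screening run, cut at about 7.5% in these data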;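 note: red hydrolysis product quenches plate fluorescence so inhibitors raise well fluorescence; 0% = enzyme with DMSO and 100% = DMSO without enzyme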
# sPLA2-III inh = Inhibits HGIII-sPLA2 liposome hydrolysis, primary screen; AID 743126; 370,000 tested, 0.56% active; Q9NZ20; QFRET BODIPY PC-A2 liposome hydrolysis, fluorescence; inhibition, % at 12.2 µM;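 active = inhibition above mean plus 3 SD of compounds lying within the high and low control bounds, cut at about 19% in these data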;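 note: 0% = median of test compound wells and 100% = no enzyme DMSO wells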
# PfM18AAP inh-1 = PfM18AAP enzyme inhibition. inhibition, % at 7.35 µM. 290,000 tested, 1.2% active. recombinant PfM18AAP, H-Glu-NHMec fluorogenic cleavage;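 active = inhibition above the campaign mean inhibition over all tested compounds plus 3 SD, cut at about 28% in these data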;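 note: 0% = plate median of test compound wells and 100% = 2 mM ZnCl2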
# PfM18AAP inh-2 = confirmation of Plasmodium falciparum M18 aspartyl aminopeptidase inhibitors. shares compounds with PfM18AAP inh-1. recombinant PfM18AAP, H-Glu-NHMec fluorogenic cleavage. inhibition, % at 7.35 µM. 2,400 tested, 28% active. AID 2170;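 active = mean inhibition over replicate wells above the hit cutoff set for the earlier primary screen, cut at about 29% in these data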;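 note: 0% = median of test compound wells and 100% = 2 mM ZnCl2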
# CTSL1 confirm = Cathepsin L (human) inhibition, confirmation | shares compounds with PfM18AAP inh-1 | purified cathepsin L1, Z-Leu-Arg-MCA fluorescence | inhibition, % at 5.96 µM | 2,400 tested, under 10 active | AID 2178;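 active = average inhibition across replicates above the hit cutoff set in the earlier primary screen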;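 note: 0% = median of test compound wells and 100% = Z-Phe-Ala-diazomethylketone 1 µM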
# Target sequence (P07711 whole entry, looked up): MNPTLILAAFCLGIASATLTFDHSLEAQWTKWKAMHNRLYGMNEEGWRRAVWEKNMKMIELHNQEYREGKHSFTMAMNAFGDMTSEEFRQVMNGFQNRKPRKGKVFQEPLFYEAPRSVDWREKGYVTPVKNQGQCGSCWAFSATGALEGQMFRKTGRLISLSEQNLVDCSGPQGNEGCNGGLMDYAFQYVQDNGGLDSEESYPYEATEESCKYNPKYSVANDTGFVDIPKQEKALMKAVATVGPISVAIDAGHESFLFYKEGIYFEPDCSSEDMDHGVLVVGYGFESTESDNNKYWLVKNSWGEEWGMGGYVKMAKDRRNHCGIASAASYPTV
# * marks the source's active call; other numbers are inactive results; . = no result given.
SMILES,IMP-1 inh,VIM-2 inhibitor,sPLA2-III inh,PfM18AAP inh-1,PfM18AAP inh-2,CTSL1 confirm
O=c1c2cc(N3CCOCC3)ccc2[nH]c(=S)n1Cc1ccccn1,0.0,2.1,2.3,43.6*,-2.6,-1.9
Cc1sc2c(c1C)C(=O)NC(c1cccc(O)c1)N2 (centres undefined),-2.6,-1.5,.,49.1*,-8.3,2.4
CCN1CCN(S(=O)(=O)c2ccc(C(C)(C)C)cc2)CC1,-3.2,-2.1,7.5,-1.9,.,.
Cc1cccnc1NC(=S)NCCc1ccccc1,-0.6,-4.5,16.3,42.2*,0.5,0.9
Oc1ccc(-c2csc(Nc3ccccn3)n2)cc1O,-0.7,0.0,12.8,64.0*,47.4*,-3.7
CC(C)N(C(C)C)S(=O)(=O)c1ccc(NN)nc1,-2.0,-1.6,-9.8,37.6*,36.9*,2.9
O=C(NNc1cccc(Cl)n1)Nc1ccccc1Cl,-2.1,-0.7,0.8,50.3*,34.0*,-3.0
CCOC(=O)N1CCC(NC(=O)c2ccc3c(c2)sc2nc(-c4ccccc4)cn23)CC1,0.5,2.4,-7.2,40.1*,-16.5,0.4
CCCc1cc(=O)oc2cc(C)cc(OCC(=O)NCc3ccncc3)c12,-4.8,3.8,4.6,2.2,.,.
COC(=O)[C@H]1C[C@@]2(c3ccccc3)c3ccccc3N[C@H]2N1,.,.,-1.1,.,.,.
O=[N+]([O-])c1ccc(Nc2nc(N/N=C/c3cccc(F)c3)nc(N3CCCC3)n2)cc1,-1.6,0.0,-1.2,43.8*,-34.6,-0.2
C[C@H]1COc2cc(N3CCSCC3)ccc2S(=O)(=O)N1C,.,.,16.7,.,.,.
Nc1ccccc1Nc1cc(-c2ccccc2)nn1-c1cccc(Cl)c1,1.1,-1.3,14.8,4.3,.,.
Cc1sc(NC(=S)Nc2ccc(F)cc2)c(C(N)=O)c1C,-1.9,-4.3,-0.6,47.1*,-5.5,-1.1
COc1ccccc1-n1cc(-c2ccc([N+](=O)[O-])cc2)[nH]c1=S,-2.9,-4.4,9.2,32.1*,22.2,-0.7
COc1ccc(Nc2nc(N3CCCCC3)c3ccccc3n2)cc1,-3.8,1.7,9.2,-4.7,.,.
Cc1ccc([N+](=O)[O-])cc1-c1[nH]c(-c2ccc(O)c(O)c2)nc1-c1ccccc1,-0.2,-1.3,13.4,73.4*,73.9*,-0.1
CN(CC#CC1=CCCCC1)/C(N)=N/C(=O)OCc1ccccc1,.,.,-5.3,.,.,.
COc1ccc([C@H]2OC(=O)C[C@H]2C(=O)N2CCN(C(=O)C3CCCO3)CC2)cc1OC (some centres undefined),.,.,6.5,.,.,.
CCN1/C(=C2\OC(=S)N(C)C2=O)C=Cc2ccccc21,-2.4,-0.6,6.7,-8.6,.,.
CN1CCN(CCCNc2nc3ccccc3c3nc(-c4ccccc4)nn23)CC1,.,.,-2.2,.,.,.
CCN1C(=O)N(C)C(N(O)C(=O)NC)C1(C)C (centres undefined),-4.1,-1.6,7.0,41.8*,-58.8,-4.5
O=[N+]([O-])c1ccc(N/N=C/c2c[nH]c3ccccc23)cc1,-3.1,-2.6,-42.1,37.0*,-52.5,4.2
CC[N+](CC)=N/N=C1\C=CC[N+]([O-])=C1,.,.,-3.0,.,.,.
Cc1ccc(S(=O)(=O)N2CCN(C(=O)CN3CCN(c4ccc(O)cc4)CC3)CC2)cc1,.,.,-0.9,.,.,.
SMILES,IMP-1 inh,VIM-2 inhibitor,sPLA2-III inh,PfM18AAP inh-1,PfM18AAP inh-2,CTSL1 confirm
C[C@@H]1/C=C/CC(=O)N[C@H](c2cccc(Br)c2)[C@H](C)/C=C/CC(=O)N[C@@H]1c1cccc(Br)c1,.,.,-4.8,.,.,.
COCCn1c(SCc2nc3sc(C(=O)OC)c(C)c3c(=O)[nH]2)nc2ccccc21,-0.3,-2.3,-1.1,-0.5,.,.
COc1ccc(C(=O)OCC(=O)Nc2nnc(-c3ccccc3)o2)cc1,0.1,1.0,-1.4,42.3*,-20.7,-8.9
CCOC(=O)C1=C(COC(=O)/C=C/c2ccc(SC)cc2)NC(=O)NC1C (centres undefined),.,.,1.2,.,.,.
CC1=C(C#N)C(c2cn(-c3ccccc3)nc2-c2cccs2)C(C#N)=C(C)N1,0.2,-1.2,-4.9,-2.4,.,.
CCN(CC)CCN(C(=O)c1ccc2ncsc2c1)c1nc2cc3c(cc2s1)OCO3,-0.3,-1.4,9.5,46.6*,-4.7,5.9
COc1ccccc1N(C)S(=O)(=O)c1ccc(Cl)c(C(=O)NNC(=O)c2ccccc2O)c1,-1.3,-2.5,11.3,22.4,.,.
CCOC(=O)Cc1csc(NC(=O)Cc2ccc(Cl)cc2)n1,-2.5,-2.9,-6.9,-4.1,.,.
COc1ccc(/C=C2\OC(=S)N(C)C2=O)cc1,-1.1,-2.5,-2.7,-2.1,.,.
O=C(NNc1nc2c(F)cccc2s1)C1=COCCO1,-2.6,-1.4,6.3,43.5*,10.8,-1.0
Oc1ccc(C[C@@H]2CNCCN2CC2(c3ccccc3)CC2)cc1,.,.,-11.6,.,.,.
CCCCCCC12Cc3cc(OC)c(OC)cc3C(O1)C1=C(O2)C(C)(C)CCC1=O (centres undefined),.,.,-17.4,.,.,.
CCN1CCN(C(=S)Nc2ccc(Cl)c(Cl)c2)CC1,-1.1,-2.1,4.5,-0.2,.,.
O=C(C1CCN(c2ncnc3c2sc2cccc(F)c23)CC1)N1CCN(C(=O)C2CCCO2)CC1 (centres undefined),.,.,0.0,.,.,.
N#Cc1c(/N=C/c2cccs2)sc2c1CCCCC2,-1.9,-0.6,8.1,34.1*,-23.4,7.3
O=[N+]([O-])/C(C(Cl)=C(Cl)Cl)=C(\Nc1ccc(F)cc1)n1cncn1,-3.5,-3.1,.,80.6*,79.3*,7.5
CN(C)c1ccc(C(=S)N2CCN(c3ccc([N+](=O)[O-])cc3)CC2)cc1,-3.5,-2.5,1.9,46.5*,6.5,5.5
CCOC(=O)N1CCN(C(=S)NC(=O)c2ccc(Br)cc2)CC1,-3.2,-0.6,4.4,9.7,.,.
Cc1nc(S/C(=C\c2ccc(OCc3ccccc3Cl)cc2)C(=O)O)n[nH]1,-0.1,-1.4,-1.6,-1.9,.,.
CC1=NNC(=O)/C1=C\c1cn(-c2ccccc2)nc1-c1ccc(F)cc1,-4.7,-3.1,.,38.9*,64.1*,-0.1
CCOC(=O)Cc1csc(NC(=O)NC2(C(F)(F)F)Oc3cc(Cl)c(Cl)cc3O2)n1,-7.1,-3.9,-9.9,93.5*,73.4*,-3.3
Cc1ccc(S(=O)(=O)N2CCN(CC(=O)N/N=C\c3ccc(O)c(O)c3)CC2)cc1,-5.3,-0.7,2.9,47.8*,39.7*,-1.6
O=C(NNc1cccc(Cl)n1)Nc1ccc(F)cc1,-1.7,-2.5,0.0,52.3*,43.9*,-2.1
COc1cc(Cl)ccc1NC(=S)N(CCCN1CCOCC1)Cc1cn(C)c2ccccc12,-0.7,0.0,7.0,31.9*,-0.6,2.8
CCC1CCCCN1CCCNC(=O)c1ccc2c(c1)NC(=O)CN2C (centres undefined),-2.7,1.8,-1.5,32.4*,-13.5,4.5
N#C/C(=C\c1ccc(O)c(O)c1)C(=O)NCCCc1ccccc1,-4.7,-3.8,-5.6,33.9*,-9.5,-2.7
O=C(C1CCCN1S(=O)(=O)c1cccs1)N1CCc2ccccc2C1 (centres undefined),.,.,12.2,.,.,.
O=C(CCC(=O)N1CCN(c2ccc(O)cc2)CC1)c1cccs1,-2.6,1.1,-6.9,52.6*,-18.1,-29.2
C[C@H]1CN([C@@H](C)CO)C(=O)CCCn2cc(nn2)CO[C@@H]1CN(C)C(=O)c1ccc2ccn(C)c2c1,.,.,5.7,.,.,.
